# According to PubChem BioAssay:
# Activity calls are given as the source filed them.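 How the source made its calls, unless noted: active means compounds giving at least 50% inhibition in the cell-based MKP-3 phosphatase rescue imaging test; inactive means the rest.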
# Key:
# [1] = inhibitors of TNFa-induced NFkB p65 translocation, primary screen, imaging, HUVEC, MLSMR starter and 10KST1 sets (AID 438;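 active means inhibition above 20% together with a positive visual image hit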;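 further: compound added about 3h40 before a 20 min TNFalpha stimulation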;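 on inhibition: signal is the nuclear over cytoplasmic p65 intensity ratio per well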); details: HUVEC TNFa-induced p65 nuclear translocation; cell count: measured here: nuclei count (cytotoxicity indicator), at 2.08 µM; inhibition: at 2 µM, stronger effect = higher value, 0% TNFa-plus-vehicle, 100% no-TNFa wells
# [2] = endothelial E-selectin expression blockers – imaging, HUVEC, immunofluorescence, MLSMR starter and 10KST1 sets, primary screen (AID 487;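 active means visually confirmed hit in the image check and inhibition above 20%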;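 on inhibition: signal is fraction of cell area covered by stained E-selectin grains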;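 on nuclei count: 100% = median nuclei count of all wells on the same plate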); details: HUVEC TNFalpha-induced E-selectin immunofluorescence imaging, at 2 µM; inhibition: stronger effect = higher value; nuclei count: measured here: cell number, toxicity
# [3] = Primary imaging screen for DUSP6 inhibitors that restore phospho-Erk in transfected HeLa cells, chemical complementation (AID 609); details: HeLa MKP-3 transfected, phospho-Erk imaging KS statistic, at 10 µM, cells stimulated with TPA for 15 min;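 on inhibition: phospho-Erk level distribution per well compared with pooled transfected vehicle control wells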
# [4] = target: Dual specificity protein phosphatase 6 (Homo sapiens) (UniProt Q16828); experiment: as above; details: HeLa MKP-3 transfected, phospho-Erk imaging KS statistic; at 10 µM; stronger effect = higher value; cells stimulated with TPA for 15 min
# Sequence of Dual specificity protein phosphatase 6 (Homo sapiens) (Q16828 whole entry, looked up): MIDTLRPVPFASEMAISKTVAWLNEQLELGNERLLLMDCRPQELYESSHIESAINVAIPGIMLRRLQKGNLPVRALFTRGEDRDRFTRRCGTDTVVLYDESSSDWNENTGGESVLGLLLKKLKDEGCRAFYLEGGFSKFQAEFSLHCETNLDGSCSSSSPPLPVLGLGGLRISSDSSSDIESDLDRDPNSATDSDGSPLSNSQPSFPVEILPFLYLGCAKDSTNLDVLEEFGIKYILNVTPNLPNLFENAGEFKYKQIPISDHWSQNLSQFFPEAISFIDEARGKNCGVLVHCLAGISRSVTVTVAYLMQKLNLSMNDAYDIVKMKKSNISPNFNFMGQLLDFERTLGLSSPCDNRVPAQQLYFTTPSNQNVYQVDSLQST
# [5] = target: Voltage-gated potassium channel subunit beta-2 (Rattus norvegicus) (UniProt P62483); experiment: inhibitors of rat Kvbeta2 reductase activity – biochemical, NADPH fluorescence, primary screen (AID 622;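 active means fluorescence slope higher than the sample average by over 3 SD, cut at about -0.22 in these data, passing the limit was not always enough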;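 further: slope of raw intensity against log time taken from 70 to 1610 s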); details: recombinant KvBeta, 4-cyanobenzaldehyde reduction, at 10 µM, stronger effect = higher value
# Sequence of Voltage-gated potassium channel subunit beta-2 (Rattus norvegicus) (P62483 whole entry, looked up): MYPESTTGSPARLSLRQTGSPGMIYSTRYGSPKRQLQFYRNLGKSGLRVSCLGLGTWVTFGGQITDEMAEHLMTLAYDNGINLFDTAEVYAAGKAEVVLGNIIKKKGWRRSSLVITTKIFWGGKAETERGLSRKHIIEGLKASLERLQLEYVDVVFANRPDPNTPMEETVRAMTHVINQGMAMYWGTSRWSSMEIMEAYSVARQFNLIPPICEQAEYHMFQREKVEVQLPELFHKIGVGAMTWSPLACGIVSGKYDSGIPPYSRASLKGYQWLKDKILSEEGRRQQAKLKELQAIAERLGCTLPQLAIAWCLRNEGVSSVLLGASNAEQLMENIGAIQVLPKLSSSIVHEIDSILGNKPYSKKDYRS
# [6] = target: Voltage-gated potassium channel subunit beta-2 (Rattus norvegicus) (UniProt P62483); experiment: enhancers of rat Kvbeta2 NADPH turnover – biochemical, NADPH fluorescence, primary screen (AID 623;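 active means NADPH fluorescence slope more negative than the mean of all samples by about 3 SD, 99.7% confidence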;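 further: fluorescence intensity change per second fitted from 20 to 320 s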); details: Recombinant KvBeta, NADPH fluorescence decrease slope, 10 min; at 10 µM; stronger effect = lower value
# [7] = target: Muscarinic acetylcholine receptor M4 (Homo sapiens) (UniProt P08173); experiment: M4-linked GIRK flux change, two-sided – cell-based, HEK293 M4/GIRK, thallium flux, BTC-AM, M4 allosteric agonist project, primary screen (AID 625;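 active means fluorescence slope after compound addition differing from the mean of all tested samples at 99.7% confidence, mostly higher but some lower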;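 further: thallium influx through GIRK channels coupled to M4 in HEK293 cells with BTC-AM dye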); details: at 10 µM, actives lie on both sides
# Sequence of Muscarinic acetylcholine receptor M4 (Homo sapiens) (P08173 whole entry, looked up): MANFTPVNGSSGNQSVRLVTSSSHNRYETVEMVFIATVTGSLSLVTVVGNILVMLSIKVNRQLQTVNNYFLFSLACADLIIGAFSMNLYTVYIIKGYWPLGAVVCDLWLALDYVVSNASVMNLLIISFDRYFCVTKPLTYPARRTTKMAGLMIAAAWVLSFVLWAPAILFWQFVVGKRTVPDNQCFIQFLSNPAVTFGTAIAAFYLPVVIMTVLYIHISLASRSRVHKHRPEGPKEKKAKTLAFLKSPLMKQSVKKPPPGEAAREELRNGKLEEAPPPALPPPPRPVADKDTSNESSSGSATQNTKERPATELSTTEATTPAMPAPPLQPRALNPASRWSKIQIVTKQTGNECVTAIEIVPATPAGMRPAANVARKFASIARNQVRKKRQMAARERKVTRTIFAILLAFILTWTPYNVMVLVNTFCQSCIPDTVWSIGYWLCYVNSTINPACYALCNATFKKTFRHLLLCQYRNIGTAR
# How it was run: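 Material – HEK293 cells with M4 receptor and GIRK channels · Buffer or medium – pH 7.3 thallium assay buffer · Doses – one dose, 10 µM final · Timing – cells overnight at 37 °C, BTC-AM loading 1 h, reads 2 min total · Measured by – kinetic fluorescence with BTC-AM dye · Controls – carbachol and DMSO controls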
# [8] = inhibitors of larval lipid processing in zebrafish, primary screen, whole organism, PED6 fluorescence, gall bladder and intestine (AID 686;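 active means a full or partial loss of lipid-probe fluorescence in the fish gall bladder, intestine or both, judged by eye; inactive means no fluorescence loss, or compound toxic to the fish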;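 further: larvae 5 to 7 days old with five fish per well; signal comes from phospholipase A2 cleavage of quenched PED6 carried via bile; overnight exposure to compound and PED6 before scoring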); details: Zebrafish larvae PED6 lipid processing, fluorescence scoring; screened at 20 µM (by protocol)
# How it was run: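 system = live zebrafish larvae aged 5-7 days, whole organism | probe or stimulus = ingested quenched lipid PED6 at 100 nM | doses = 20 µM single dose | timing = overnight exposure | detection = fluorescence microscopy with visual scoring of gall bladder and intestine | read-out = visual per-well fluorescence inhibition score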
# [9] = loss of swimming-algae plug formation – whole organism, Chlamydomonas reinhardtii, WT vs cilia-less mutant, absorbance, 96-well, primary screen (AID 463189;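 active means inhibition at or above 50% relative to wild type and mutant plate controls; inactive means inhibition below 50%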;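 further: 0% = wild type cc124 cells in DMSO and 100% = ciliumless bld1 mutant cells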); details: Chlamydomonas reinhardtii gravitaxis, OD600 absorbance, 2 days; at 10 µM; stronger effect = higher value
# [10] = measured here: cell density z-score
# [11] = measured here: nuclear c-Myc green intensity z-score
# [12] = measured here: nuclear pErk red intensity z-score, stronger effect = higher value
Structure (SMILES),cell count [1],inhibition [1],inhibition [2],nuclei count [2] [%],"z-score [3, 10]","z-score [3, 11]","z-score [3, 12]",inhibition [4],fluorescence slope [5],NADPH fluorescence slope [6],fluorescence slope [7],outcome [8],inhibition [9]
CC(=O)Nc1ccc(OC(=O)CC2SC(=O)NC2=O)cc1 (configuration not stated),552,-6.8% (inactive),-32.3% (inactive),97.7,-1.89,0.746,-1.34,-2.91% (inactive),-0.469 (inactive),-3.2e-05 (inactive),0.00549 (inactive),inactive,-6.84% (inactive)
O=C1c2ccccc2-c2onc3ccc(NCc4ccco4)c1c23,705,-2.6% (inactive),-23.9% (inactive),118,0.599,-0.783,0.692,10.9% (inactive),-0.14 (inactive),1.2e-05 (inactive),0.000102 (inactive),active; no signal in gallbladder and intestine,-2.14% (inactive)
O=c1c2c3c(sc2nc2n1CCCS2)CCCC3,612,-6.1% (inactive),-125% (inactive),162,-0.979,-0.423,0.7,-7.67% (inactive),-0.477 (inactive),-9.8e-05 (inactive),0.00442 (inactive),inactive,73.3% (active)
c1ccc(-n2c(Cc3cccnc3)nc3cnccc32)cc1,581,-2.4% (inactive),48.6% (inactive),107,-0.422,-1.1,-1.28,-6.48% (inactive),-0.468 (inactive),-5.8e-05 (inactive),0.00562 (inactive),inactive,1.93% (inactive)
Cc1ccc(NC(=O)CSc2nnc(-c3ccco3)c(-c3ccco3)n2)cc1,389,-7.7% (inactive),-155% (inactive),183,-0.429,-0.71,1.45,-0.608% (inactive),-0.453 (inactive),-0.000112 (inactive),0.00329 (inactive),inactive,11.9% (inactive)
CCCc1cc(=O)oc2c(CN3CCCC3)c(O)ccc12,571,-10.8% (inactive),-11.6% (inactive),118,0.0938,-0.952,-1.55,0.671% (inactive),-0.0292 (inactive),1.1e-05 (inactive),0.0058 (inactive),inactive,-1.86% (inactive)
CCN(CC)CCN1C(=O)C(O)=C(C(C)=O)C1c1ccc(OC)c(OC)c1 (configuration not stated),466,0.4% (inactive),-202% (inactive),182,0.172,-0.258,1.22,-5.62% (inactive),-0.445 (inactive),-4.1e-05 (inactive),0.00464 (inactive),inactive,2.41% (inactive)
COc1cccc(C(=O)Nc2ccc(-c3nnc(-c4ccco4)o3)cc2)c1,684,6.3% (inactive),25.7% (inactive),158,-0.186,0.958,-0.649,1.63% (inactive),-0.476 (inactive),-4.6e-05 (inactive),0.00624 (inactive),inactive,-6.98% (inactive)
CCN1CCc2c(C#N)c(NCc3ccccc3)nc(N(CC)CC)c2C1,554,-13.9% (inactive),-108% (inactive),141,0.401,-1.69,0.375,3.49% (inactive),-0.439 (inactive),-0.000126 (inactive),0.00477 (inactive),inactive,119% (active)
CCOC(=O)CSc1nc(N)c(C(=O)Nc2ccc(N(C)C)cc2)s1,703,-7% (inactive),-123% (inactive),188,-1.17,1.84,-1.52,1.98% (inactive),-0.46 (inactive),-6.8e-05 (inactive),0.00383 (inactive),active; weak signal in gallbladder and intestine,-7.12% (inactive)
CC(C(=O)NC(=O)NCc1ccccc1)N1C(=O)c2ccccc2C1=O (configuration not stated),655,6.1% (inactive),-28.7% (inactive),94.9,0.127,0.0595,-0.687,-11.4% (inactive),-0.461 (inactive),-4.3e-05 (inactive),0.00457 (inactive),inactive,-4.8% (inactive)
CC(=O)c1cccc(N=C2NC(=O)C(CO)(CO)S2)c1,634,1.6% (inactive),-12.3% (inactive),118,-2.29,1.22,0.157,-2.09% (inactive),-0.441 (inactive),-4.4e-05 (inactive),0.00557 (inactive),inactive,-10% (inactive)
COc1ccc(OC)c(C2C(C#N)=C(N)Oc3cc(C)n(Cc4ccccn4)c(=O)c32)c1 (configuration not stated),736,3.4% (inactive),-76% (inactive),167,0.84,0.709,-0.214,13.2% (inactive),-0.443 (inactive),-7.4e-05 (inactive),0.0059 (inactive),inactive,11.4% (inactive)
O=C(NCCCNCc1ccccc1)/C(=N\O)c1ccccc1,518,-4.7% (inactive),-1% (inactive),164,-0.176,1.16,0.402,15.9% (inactive),-0.401 (inactive),-5.4e-05 (inactive),0.00368 (inactive),inactive,7.18% (inactive)
CCCCN(C(=O)CCC(=O)O)C1CC(=O)N(c2ccc(OCCC)cc2)C1=O (configuration not stated),639,5.2% (inactive),-33% (inactive),116,-0.992,-0.45,-0.105,-9.53% (inactive),-0.464 (inactive),-2.3e-05 (inactive),0.00463 (inactive),inactive,-0.122% (inactive)
Cc1ccc(N2CC(C(=O)Nc3ccc(N(C)C)cc3)CC2=O)cc1C (configuration not stated),477,-7.1% (inactive),-76.8% (inactive),107,-1.37,0.307,1.15,-1.98% (inactive),-0.411 (inactive),-9.5e-07 (inactive),0.00461 (inactive),inactive,-1.65% (inactive)
CC1(C)CC(=O)C2=C(C1)OC(N)=C(C#N)C2C1C=CCCC1 (configuration not stated),725,-1.5% (inactive),-74.9% (inactive),173,-0.465,0.0637,1.38,7.83% (inactive),-0.43 (inactive),-5.1e-05 (inactive),0.00473 (inactive),inactive,9.73% (inactive)
Cc1ccc(Oc2nc3c(c(=O)n(Cc4ccccc4F)c(=O)n3C)n2C)cc1,749,2.1% (inactive),-74.9% (inactive),156,0.256,-1.95,-0.363,19.8% (inactive),-0.508 (inactive),-3.8e-05 (inactive),0.00827 (inactive),inactive,11.6% (inactive)
Cn1c(=O)n(CC(=O)Nc2ccccc2)c2ccccc21,382,-4.5% (inactive),-15.2% (inactive),152,-0.194,0.676,-0.438,22.3% (inactive),-0.453 (inactive),-0.000119 (inactive),0.0039 (inactive),inactive,-5.61% (inactive)
COC(=O)C(C)Sc1nc2c(c(=O)n(C)c(=O)n2C)n1CCC(C)C (configuration not stated),630,0.3% (inactive),-5.5% (inactive),179,0.304,-0.191,-1.37,3.42% (inactive),-0.42 (inactive),-1.8e-05 (inactive),0.00499 (inactive),inactive,4.36% (inactive)
N#Cc1c(NCCCO)nc(-c2ccccc2)c2c1CCCC2,598,-4.5% (inactive),-60.9% (inactive),154,-0.266,0.00477,1.17,-0.233% (inactive),-0.435 (inactive),-0.000107 (inactive),0.00541 (inactive),inactive,0.512% (inactive)
Cc1cc(C)n(S(=O)(=O)/C=C/c2ccccc2)n1,395,-10.4% (inactive),-329% (inactive),150,8.45e-06,-0.53,0.596,-10.6% (inactive),-0.475 (inactive),-0.000103 (inactive),0.00397 (inactive),inactive,25.5% (inactive)
COc1ccccc1C1/C(=C(/O)c2ccc(OC(C)C)cc2)C(=O)C(=O)N1c1cc(C)on1 (configuration not stated),437,-8.5% (inactive),-118% (inactive),148,1.18,-0.452,-0.964,9.37% (inactive),-0.438 (inactive),-0.000335 (active),0.006 (inactive),inactive,-0.61% (inactive)
COC(=O)NC(Nc1sc2c(c1C(N)=O)CCCC2)(C(=O)OC)C(F)(F)F (configuration not stated),713,11.7% (inactive),-59.3% (inactive),147,0.143,-0.0847,-0.638,-11.4% (inactive),-0.431 (inactive),-7.5e-05 (inactive),0.00518 (inactive),inactive,-3.75% (inactive)
